Results collected from several papers.
Lines come from different studies, so protocols differ.
Organism: Severe acute respiratory syndrome coronavirus 2

SMILES	assay	test system	setting	measurement	result
COc1ccc(C[C@@H]2c3cc(Oc4cc(C[C@@H]5c6cc(O)c(OC)cc6CCN5C)ccc4O)c(OC)cc3CCN2C)cc1	cytopathic effect	Vero C1008	1.562 µM	inhibition	0%
Cc1cc(NC(=O)c2cc3c(=O)n4cccc(C)c4nc3n2C)ccc1Br	viral replication	Vero	10 µM	inhibition	91.9%
CCCCCCCCCCCCCCCCOCCCOP(=O)(O)OC[C@H]1O[C@@](C#N)(c2ccc3c(N)ncnn23)[C@H](O)[C@@H]1O	viral replication, inhibitor, qPCR	Vero C1008	–	EC50	0.63 µM
CC1=NN(c2ccccc2)C(=O)C1	viral replication, inhibitor	Huh-7	–	IC50	> 2 µM
OC(CCN1CCCCC1)(c1ccccc1)C1CCCCC1 (stereo not shown)	viral replication	Vero C1008	–	IC50	8.91 µM
Cn1c(C(=O)Nc2ccc(Cl)cc2)cc2c(=O)n3ccccc3nc21	viral replication	Vero	1 nM	inhibition	5.41%
C=C1[C@H](CO)[C@@H](O)C[C@@H]1n1cnc2c(=O)[nH]c(N)nc21	viral replication, inhibitor	Huh-7	–	IC50	0.042 µM
CCCN(CCC)CCc1ccc(OC)c(OCCc2ccccc2)c1	viral replication, inhibitor	A549-ACE2	–	IC50	1.41 µM
Cn1c(C(=O)Nc2ccc3c(c2)OCCO3)cc2c(=O)n3ccccc3nc21	viral replication	Vero	0.1 µM	inhibition	37.7%
Fc1ccc(C(OCCN2CCN(CCCc3ccccc3)CC2)c2ccc(F)cc2)cc1	viral replication, inhibitor	A549-ACE2	–	IC50	6.03 µM
Cn1cnc(Cn2c(=O)[nH]/c(=N\c3cc4cn(C)nc4cc3Cl)n(Cc3cc(F)c(F)cc3F)c2=O)n1	viral replication, inhibitor, qPCR	–	48 h	EC50	0.023 µM
Cc1cc(C)c(N(C)CC(=O)Nc2nc(-c3ccccn3)c[nH]2)c(C)c1	viral replication, inhibitor	Vero C1008	1 µM	inhibition	50.7%
N[C@@H](Cc1cc(I)c(Oc2cc(I)c(O)c(I)c2)c(I)c1)C(=O)O	plaque formation, inhibitor	Vero C1008	–	EC50	7 µM
Cc1ccc(NC(=O)c2cc3c(=O)n4cccc(C)c4nc3n2C)cc1Cl	viral replication	Vero	10 nM	inhibition	25.8%
OCCOCCN1CCN(C(c2ccccc2)c2ccc(Cl)cc2)CC1 (stereo not shown)	viral replication, inhibitor	A549-ACE2	–	IC50	3.63 µM
Cc1cc2c(cc1C(=O)Oc1ccc(C(=O)O)cc1)C(C)(C)CCC2(C)C	viral replication, inhibitor	Vero C1008	1 µM	inhibition	49.8%
CC(C)=CCc1c(O)ccc(C(=O)/C=C/c2ccc(O)cc2)c1O	cytopathic effect	Vero C1008	6.25 µM	inhibition	0%

SMILES	assay	test system	setting	measurement	result
CCC(CC)COC(=O)[C@H](C)N[P@](=O)(OC[C@H]1O[C@@](C#N)(c2ccc3c(N)ncnn23)[C@H](O)[C@@H]1O)Oc1ccccc1	viral replication	Vero	10 µM	inhibition	98%
CCC(CC)COC(=O)[C@H](C)N[P@](=O)(OC[C@H]1O[C@@](C#N)(c2ccc3c(N)ncnn23)[C@H](O)[C@@H]1O)Oc1ccccc1	viral replication, inhibitor	Huh-7	–	IC50	0.006 µM
O=C(O)c1c(Nc2cccc(F)c2)[nH]c2cc(Cl)ccc2c1=O	viral entry, inhibitor	NCI-H1299	pseudovirus	EC50	0.69 µM
Cc1cccc(CN2CCN(C(c3ccccc3)c3ccc(Cl)cc3)CC2)c1 (stereo not shown)	viral replication	Vero C1008	–	IC50	1.35 µM
O=C(/C=C/c1ccc(O)c(O)c1/C=C/c1ccc(O)c(O)c1)O[C@H](Cc1ccc(O)c(O)c1)C(=O)O	cytopathic effect, inhibitor	Vero C1008	12.5 µM	inhibition	0%
O=C(Nc1ccccc1F)c1cc2c(=O)n3ccccc3nc2n1Cc1ccccc1	viral replication	Vero	0.1 µM	inhibition	87.2%
CCC(CC)COC(=O)[C@H](C)N[P@](=O)(OC[C@H]1O[C@@](C#N)(c2ccc3c(N)ncnn23)[C@H](O)[C@@H]1O)Oc1ccccc1	viral replication, inhibitor, qPCR	Vero C1008	–	EC50	1.13 µM
CC(C)/N=c1\cc2n(-c3ccc(Cl)cc3)c3ccccc3nc-2cc1Nc1ccc(Cl)cc1	viral replication, inhibitor	Huh-7	–	IC50	0.085 µM
N#C[C@@]1(c2ccc3c(N)ncnn23)O[C@H](CO)[C@@H](O)[C@H]1O	viral replication, inhibitor, qPCR	Vero C1008	48 h	EC90	0.77 µM
Clc1ccc(C(OCCN2CCCCC2)c2ccccc2)cc1 (stereo not shown)	viral replication, inhibitor	A549-ACE2	–	IC50	1.51 µM
CCc1ccc(NC(=O)c2cc3c(=O)n4ccccc4nc3n2C)cc1	viral replication	Vero	1 nM	inhibition	4.08%
O=C(O[C@@H]1Cc2c(O)cc(O)cc2O[C@@H]1c1cc(O)c(O)c(O)c1)c1cc(O)c(O)c(O)c1	cytopathic effect	Vero C1008	0.7812 µM	inhibition	0%
CCOC(=O)c1[nH]c2cc(OC)c(OC)cc2c1CCN1CCN(c2ccccc2)CC1	viral replication, inhibitor	Vero C1008	1 µM	inhibition	52.8%
CN(Cc1cc(Br)cc(Br)c1N)C1CCCCC1	viral replication, inhibitor	A549-ACE2	–	IC50	1.32 µM
CCCCCCCCCCCCCCCCCCOC[C@H](COP(=O)(O)OC[C@H]1O[C@@](C#N)(c2ccc3c(N)ncnn23)[C@H](O)[C@@H]1O)OCc1ccccc1	viral replication, inhibitor, qPCR	Vero C1008	48 h	EC90	0.16 µM
CCN(CC)CCO[C@H]1CC[C@@]2(C)C(=CC[C@@H]3[C@@H]2CC[C@]2(C)C(=O)CC[C@@H]32)C1	viral replication, inhibitor	A549-ACE2	–	IC50	0.132 µM
C=C[C@@](C)(/C=C/c1ccc(O)cc1)CCC=C(C)C	cytopathic effect	Vero C1008	6.25 µM	inhibition	0%
